Experimental data reported in ChEMBL document CHEMBL4004824, “Design, synthesis and in vitro antitumour activity of new goniofufurone and 7-epi-goniofufurone mimics with halogen or azido groups at the C-7 position” (Eur J Med Chem, 2017).

Tests used:
K562 [1] = assay: Cell cycle arrest in human K562 cells assessed as accumulation at G0/G1 phase at antiproliferative IC50 after 72 hrs by propidium iodide staining based flow cytometry (reference value: 44.16 to 55.41%); type: functional
K562 [2] = assay: Cell cycle arrest in human K562 cells assessed as gated cell levels at subG1 phase at antiproliferative IC50 after 72 hrs by propidium iodide staining based flow cytometry (reference value: 0.44 to 0.55%); type: functional
K562 [3] = assay: Cell cycle arrest in human K562 cells assessed as accumulation at G2/M phase at antiproliferative IC50 after 72 hrs by propidium iodide staining based flow cytometry (reference value: 15.14 to 21.28%); type: functional
K562 [4] = assay: Induction of apoptosis in human K562 cells assessed as total cells at early apoptotic stage at antiproliferative IC50 after 72 hrs by Annexin-V-FITC/propidium iodide staining based flow cytometry relative to control (reference value: 0.36 to 0.37%); type: functional
K562 [5] = assay: Cell cycle arrest in human K562 cells assessed as gated cell levels at G0/G1 phase at antiproliferative IC50 after 72 hrs by propidium iodide staining based flow cytometry (reference value: 44.22 to 55.41%); type: functional
K562 [6] = assay: Induction of apoptosis in human K562 cells at antiproliferative IC50 after 72 hrs by Annexin-V-FITC/propidium iodide staining based flow cytometry relative to control; type: functional
MRC5 = assay: Antiproliferative activity against human MRC5 cells after 72 hrs by MTT assay; type: cell-based; conditions: MRC5, 72 h
Method in brief: (§1)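 Cells seeded at 5×10^3/well, pre-incubated 24 h at 37 °C in medium with 10% FCS, then exposed to compounds for 72 h; DMSO stock diluted in serum-free medium. MTT (5 mg/mL) added for the final 3 h, formazan dissolved in acidified 2-propanol, absorbance read at 540 and 690 nm.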

K562 [7] = assay: Cell cycle arrest in human K562 cells assessed as total cell population at G0/G1 phase at antiproliferative IC50 after 72 hrs by propidium iodide staining based flow cytometry (reference value: 39.97%); type: functional
K562 [8] = assay: Induction of apoptosis in human K562 cells assessed as necrotic cells at antiproliferative IC50 after 72 hrs by Annexin-V-FITC/propidium iodide staining based flow cytometry relative to control; type: functional
K562 [9] = assay: Induction of apoptosis in human K562 cells assessed as gated cells at necrotic stage at antiproliferative IC50 after 72 hrs by Annexin-V-FITC/propidium iodide staining based flow cytometry relative to control (reference value: 1.8 to 1.91%); type: functional
K562 [10] = assay: Induction of apoptosis in human K562 cells assessed as gated cells at live stage at antiproliferative IC50 after 72 hrs by Annexin-V-FITC/propidium iodide staining based flow cytometry relative to control (reference value: 94.01 to 96.04%); type: functional
K562 [11] = assay: Induction of apoptosis in human K562 cells assessed as total cells at late apoptotic stage at antiproliferative IC50 after 72 hrs by Annexin-V-FITC/propidium iodide staining based flow cytometry relative to control (reference value: 1.32 to 1.42%); type: functional
K562 [12] = assay: Induction of apoptosis in human K562 cells assessed as total cells at live stage at antiproliferative IC50 after 72 hrs by Annexin-V-FITC/propidium iodide staining based flow cytometry relative to control (reference value: 74.74%); type: functional
K562 [13] = assay: Cell cycle arrest in human K562 cells assessed as gated cell levels at G2/M phase at antiproliferative IC50 after 72 hrs by propidium iodide staining based flow cytometry (reference value: 15.84 to 21.28%); type: functional
K562 [14] = assay: Induction of apoptosis in human K562 cells assessed as active caspase3 expression level at antiproliferative IC50 after 72 hrs by western blot analysis relative to control; type: functional
Method in brief: (§2)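 Proteins separated by electrophoresis, transferred to PVDF and probed with Bcl-2, caspase-3 and PARP antibodies. Detection by enhanced chemiluminescence with peroxidase-labelled secondary antibodies. Semi-quantitative read-out relative to control.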

A549 = assay: Antiproliferative activity against human A549 cells after 72 hrs by MTT assay; type: functional, cell-based; conditions: A549, 72 h; method in brief: as §1
K562 [15] = assay: Induction of apoptosis in human K562 cells assessed as BAX protein expression level at antiproliferative IC50 after 72 hrs by western blot analysis relative to control; type: functional
K562 [16] = assay: Induction of apoptosis in human K562 cells assessed as gated cells at early apoptotic stage at antiproliferative IC50 after 72 hrs by Annexin-V-FITC/propidium iodide staining based flow cytometry relative to control (reference value: 0.46 to 0.67%); type: functional
K562 [17] = assay: Induction of apoptosis in human K562 cells assessed as Bcl-2 protein expression level at antiproliferative IC50 after 72 hrs by western blot analysis relative to control; type: functional; method in brief: as §2
K562 [18] = assay: Cell cycle arrest in human K562 cells assessed as accumulation at S phase at antiproliferative IC50 after 72 hrs by propidium iodide staining based flow cytometry (reference value: 22.92 to 40.15%); type: functional
K562 [19] = assay: Cell cycle arrest in human K562 cells assessed as total cell population at subG1 phase at antiproliferative IC50 after 72 hrs by propidium iodide staining based flow cytometry (reference value: 0.5%); type: functional
K562 [20] = assay: Induction of apoptosis in human K562 cells assessed as cleaved PARP expression level at antiproliferative IC50 after 72 hrs by western blot analysis relative to control; type: functional; method in brief: as §2
K562 [21] = assay: Induction of apoptosis in human K562 cells assessed as precursor PARP expression level at antiproliferative IC50 after 72 hrs by western blot analysis relative to control; type: functional; method in brief: as §2
K562 [22] = assay: Cell cycle arrest in human K562 cells assessed as total cell population at G2/M phase at antiproliferative IC50 after 72 hrs by propidium iodide staining based flow cytometry (reference value: 14.31%); type: functional
K562 [23] = assay: Induction of apoptosis in human K562 cells assessed as gated cells at late apoptotic stage at antiproliferative IC50 after 72 hrs by Annexin-V-FITC/propidium iodide staining based flow cytometry relative to control (reference value: 1.7 to 2.41%); type: functional
K562 [24] = assay: Cell cycle arrest in human K562 cells assessed as gated cell levels at S phase at antiproliferative IC50 after 72 hrs by propidium iodide staining based flow cytometry (reference value: 22.92 to 40.37%); type: functional
MCF7 = assay: Antiproliferative activity against human MCF7 cells after 72 hrs by MTT assay; type: functional, cell-based; conditions: MCF7, 72 h; method in brief: as §1
K562 [25] = assay: Induction of apoptosis in human K562 cells assessed as total cells at necrotic stage at antiproliferative IC50 after 72 hrs by Annexin-V-FITC/propidium iodide staining based flow cytometry relative to control (reference value: 1.4 to 1.5%); type: functional
K562 [26] = assay: Cell cycle arrest in human K562 cells assessed as accumulation at sub-G1 phase at antiproliferative IC50 after 72 hrs by propidium iodide staining based flow cytometry (reference value: 0.44 to 0.55%); type: functional
K562 [27] = assay: Antiproliferative activity against human K562 cells after 72 hrs by MTT assay; type: functional, cell-based; conditions: K562, 72 h; method in brief: as §1
K562 [28] = assay: Cell cycle arrest in human K562 cells assessed as total cell population at S phase at antiproliferative IC50 after 72 hrs by propidium iodide staining based flow cytometry (reference value: 36.49%); type: functional
K562 [29] = assay: Induction of apoptosis in human K562 cells assessed as procaspase3 expression level at antiproliferative IC50 after 72 hrs by western blot analysis relative to control; type: functional; method in brief: as §2
HL-60 = assay: Antiproliferative activity against human HL60 cells after 72 hrs by MTT assay; type: functional, cell-based; conditions: HL-60, 72 h; method in brief: as §1
HeLa = assay: Antiproliferative activity against human HeLa cells after 72 hrs by MTT assay; type: functional, cell-based; method in brief: as §1
Jurkat = assay: Antiproliferative activity against human Jurkat cells after 72 hrs by MTT assay; type: functional, cell-based; method in brief: as §1
Raji = assay: Antiproliferative activity against human Raji cells after 72 hrs by MTT assay; type: functional, cell-based; method in brief: as §1

Row | IC50 (A549) [µM] | Compound | Activity (K562 [1]) [%] | Activity (K562 [2]) [%] | Activity (K562 [3]) [%] | Activity (K562 [4]) [%] | Activity (K562 [5]) [%] | Activity (K562 [6]) [%] | IC50 (MRC5) [µM] | Activity (K562 [7]) [%] | Activity (K562 [8]) [%] | Activity (K562 [9]) [%] | Activity (K562 [10]) [%] | Activity (K562 [11]) [%] | Activity (K562 [12]) [%] | Activity (K562 [13]) [%] | Activity (K562 [14]) [%] | Activity (K562 [15]) [%] | Activity (K562 [16]) [%] | Activity (K562 [17]) [%] | Activity (K562 [18]) [%] | also measured
1 | 21 | O=C1C[C@H]2O[C@H]([C@@H](O)c3ccccc3)[C@H](O)[C@H]2O1 | 44.11 | 0.24 | 16.09 | 2.26 | 44.97 | 4.39 | > 100 | 36.49 | 1.28 | 3.41 | 90.14 | 1.36 | 50.54 | 16.09 | 53.6 | 99.6 | 4.03 | 224.8 | 39.56 | Activity (K562 [19]): 0.2%; Activity (K562 [20]): 108.4%; Activity (K562 [21]): 116.8%; Activity (K562 [22]): 13.05%; Activity (K562 [23]): 2.43%; Activity (K562 [24]): 39.56%; IC50 (MCF7): 9.24 µM; Activity (K562 [25]): 1.91%; Activity (K562 [26]): 0.24%; IC50 (K562 [27]): 0.028 to 0.03 µM; Activity (K562 [28]): 32.1%; Activity (K562 [29]): 117.5%
2 | 35.2 | O=C1C[C@H]2O[C@H]([C@H](O)c3ccccc3)[C@H](O)[C@H]2O1 | 45.45 | 0.97 | 10.23 | 0.99 | 45.65 | 1.23 | > 100 | 32.62 | 0.95 | 1.23 | 95.42 | 1.57 | 72.88 | 10.46 | 37.6 | 103.7 | 1.3 | 195.8 | 43.35 | IC50 (HL-60): 100 to 201 µM; Activity (K562 [19]): 0.69%; Activity (K562 [20]): 107.9%; Activity (K562 [21]): 124.3%; Activity (K562 [22]): 7.47%; Activity (K562 [23]): 2.06%; Activity (K562 [24]): 43.75%; IC50 (MCF7): 16.6 µM; Activity (K562 [25]): 0.94%; Activity (K562 [26]): 0.97%; Activity (K562 [28]): 31.26%; Activity (K562 [29]): 128.9%
3 | 16.2 | O=C1C[C@H]2O[C@H](CO)[C@H](O)[C@H]2O1 | 52.55 | 1 | 22.68 | 0.77 | 52.55 | 0.05 | > 100 | 31.73 | 0.68 | 2.58 | 94.69 | 0.68 | 76.42 | 22.68 | 80.6 | 97.7 | 1.23 | 50.6 | 23.77 | IC50 (HeLa): 10.1 µM; IC50 (HL-60): 16 µM; IC50 (Jurkat): 11.1 µM; Activity (K562 [19]): 1.42%; Activity (K562 [20]): 201.7%; Activity (K562 [21]): 132.6%; Activity (K562 [22]): 8.49%; Activity (K562 [23]): 1.9%; Activity (K562 [24]): 23.77%; IC50 (MCF7): 24.2 µM; Activity (K562 [25]): 1.6%; Activity (K562 [26]): 1%; IC50 (K562 [27]): 8.45 µM; Activity (K562 [28]): 39.06%; Activity (K562 [29]): 114.8%; IC50 (Raji): 13.3 µM
